Active and inactive are the calls of the source. The rule behind the calls is not given here.
Assays:
[1] = Cytotoxicity against human Hs683 cells after 72 hrs by MTT assay; type: functional, cell-based, Hs 683
In short: (§1)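 MTT reduction read by spectrophotometry after 72 h compound exposure; growth measured as treated vs control optical density, IC50 taken as the concentration giving 50% growth reduction. Six replicates per condition. Cells grown in RPMI with 10% heat-inactivated FBS, 4 mM glutamine, gentamicin and penicillin–streptomycin; NHDF fibroblasts were instead kept in FGM-2 fibroblast medium.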

SK-MEL-28 [2] = experiment: Cytotoxicity against human SK-MEL-28 cells after 72 hrs by MTT assay; type: functional, cell-based; in short: as §1
U-251 = experiment: Cytotoxicity against human U251 cells after 72 hrs by MTT assay; type: functional, cell-based; in short: as §1
A549 [3] = experiment: Cytotoxicity against human A549 cells after 72 hrs by MTT assay; type: functional, cell-based; in short: as §1
PC-3 [4] = experiment: Cytotoxicity against human PC3 cells after 72 hrs by MTT assay; type: functional, cell-based; in short: as §1
[5] = Cytotoxicity against human U373 cells after 72 hrs by MTT assay; type: functional, cell-based, U-373MG ATCC; in short: as §1
MCF7 = experiment: Cytotoxicity against human MCF7 cells after 72 hrs by MTT assay; type: functional, cell-based; in short: as §1
SK-MEL-28 [6] = experiment: Cytotoxicity against human SK-MEL-28 cells assessed as growth inhibition at 10 uM after 24 to 72 hrs by quantitative video microscopic analysis; type: functional, cell-based
In short: (§2)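 Computer-assisted phase-contrast time-lapse microscopy in T25 flasks with 10 μM compound. Cells were counted on images at 6, 12, 24 h for U373 and A549, and at 24, 48, 72 h for SKMEL-28. Global growth is last-image count over first-image count. The ratio index is treated global growth over untreated control global growth. Run in triplicate.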

U-373MG ATCC [7] = experiment: Cytotoxicity against human U373 cells assessed as growth inhibition at 10 uM after 24 hrs by MTT assay; type: functional, cell-based
HaCaT = experiment: Cytotoxicity against human HaCaT cells after 72 hrs by MTT assay; type: cell-based; in short: as §1
U-373MG ATCC [8] = experiment: Cytotoxicity against human U373 cells assessed as growth inhibition at 10 uM […] by quantitative video microscopic analysis; type: functional, cell-based; in short: as §2
U-373MG ATCC [9] = experiment: Induction of ROS production in human U373 cells at 10 uM after 48 hrs by flow cytometry; type: functional, cell-based
In short: (§3)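 Hs683 and U373 glioma cells were exposed to 10 μM for 48 and 72 h; the positive control was 4 mM H2O2 for 1 h. Cells were then loaded with 20 μM DCFH-DA in phenol-red-free RPMI for 1 h at 37 °C, washed twice and detached. Fluorescence was measured by flow cytometry, run once in quadruplicate.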

U-373MG ATCC [10] = experiment: Induction of apoptosis in human U373 cells at 1 uM after 72 hrs by TUNEL staining; type: functional, cell-based
SK-MEL-28 [11] = experiment: Cytotoxicity against human SK-MEL-28 cells assessed as growth inhibition at 10 uM after 24 hrs by MTT assay; type: functional, cell-based
HBL-100 = experiment: Cytotoxicity against human HBL100 cells after 72 hrs by MTT assay; type: cell-based; settings: HBL-100, 72 h; in short: as §1
[12] = Induction of ROS production in human U373 cells at 10 uM after 72 hrs by flow cytometry; type: functional, U-373MG ATCC; in short: as §3
B16-F10 = experiment: Cytotoxicity against mouse B16F10 cells after 72 hrs by MTT assay; type: functional, cell-based; settings: B16-F10, 72 h; in short: as §1
Hs 683 [13] = experiment: Induction of ROS production in human Hs683 cells at 10 uM after 72 hrs by flow cytometry; type: functional; in short: as §3
Hs 683 [14] = experiment: Induction of apoptosis in human Hs683 cells at 1 uM after 72 hrs by TUNEL staining; type: functional, cell-based
A549 [15] = experiment: Cytotoxicity against human A549 cells assessed as growth inhibition at 10 uM […] by quantitative video microscopic analysis; type: functional, cell-based; in short: as §2
A549 [16] = experiment: Cytotoxicity against human A549 cells assessed as growth inhibition at 10 uM after 24 hrs by MTT assay; type: functional, cell-based
LoVo = experiment: Cytotoxicity against human LoVo cells after 72 hrs by MTT assay; type: functional, cell-based; in short: as §1
NHDF = experiment: Cytotoxicity against human NHDF cells after 72 hrs by MTT assay; type: cell-based; in short: as §1
PC-3 [17] = experiment: Induction of apoptosis in human PC3 cells at 1 uM after 72 hrs by TUNEL staining; type: functional
In short: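 TUNEL apoptosis staining with a commercial kit, read by flow cytometry. PC3 prostate cells were untreated or exposed to 1 μM for 72 h, four replicates. Kit-supplied lymphoma cells served as extra negative and positive controls.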

[18] = Homo sapiens, Hs 683, 72 h, read-out: IC50
[19] = Homo sapiens, SK-MEL-28, 72 h, read-out: IC50
[20] = Homo sapiens, U-251, 72 h, read-out: IC50
[21] = Homo sapiens, A549, 72 h, read-out: IC50
[22] = Homo sapiens, PC-3, 72 h, read-out: IC50
[23] = Homo sapiens, U373 MG, 72 h, read-out: IC50
[24] = Homo sapiens, MCF7, 72 h, read-out: IC50

C=C1CCC[C@@H]2[C@@H](CC[C@@]3(C)CC[C@H]([C@H](C)C(=O)O)OO3)[C@H](C)CC[C@@]12C [SIGMOSCEPTRELLIN B]
IC50 [1, 18]: > 100 µM
IC50 (SK-MEL-28 [2]; [19]): > 100 µM
IC50 (U-251; [20]): > 100 µM
IC50 (A549 [3]; [21]): > 100 µM
IC50 (PC-3 [4]; [22]): > 100 µM
IC50 [5, 23]: > 100 µM
IC50 (MCF7; [24]): > 100 µM

COC(=O)[C@@H](C)[C@H]1CC[C@@](C)(CCC2=C(C)CCCC2(C)C)OO1
IC50 ([1]; hs 683): ND(Unstable)
IC50 (SK-MEL-28 [2]; sk-mel-28): ND(Unstable)
IC50 (U-251; u-251): ND(Unstable)
IC50 (A549 [3]; a549): ND(Unstable)
IC50 (PC-3 [4]; pc-3): ND(Unstable)
IC50 ([5]; u-373mg atcc): ND(Unstable)
IC50 (MCF7; mcf7): ND(Unstable)

COC(=O)[C@H](C)[C@H]1CC[C@@](C)(CCC2=C(C)CCCC2(C)C)OO1 [NUAPAPUIN A METHYL ESTER]
IC50 [1, 18]: 38 µM
IC50 (SK-MEL-28 [2]; [19]): 80 µM
IC50 (U-251; [20]): 91 µM
IC50 (A549 [3]; [21]): 25 µM
IC50 (PC-3 [4]; [22]): 80 µM
IC50 [5, 23]: 99 µM
IC50 (MCF7; [24]): 51 µM

C=C1CCC[C@@H]2[C@@](C)(CC[C@@]3(C)CC[C@H]([C@H](C)C(=O)OC)OO3)[C@H](C)CC[C@@]12C
IC50 [1, 18]: 35 µM
IC50 (SK-MEL-28 [2]; [19]): 44 µM
IC50 (U-251; [20]): 54 µM
IC50 (A549 [3]; [21]): 24 µM
IC50 (PC-3 [4]; [22]): 44 µM
IC50 [5, 23]: 53 µM
IC50 (MCF7; [24]): 36 µM

C=C1CCCC(C)(C)C1(O)CC/C(C)=C/CC[C@]1(C)CC[C@@H]([C@@H](C)C(=O)O)OO1 (stereo partly specified) [HURGHAPEROXIDE]
IC50 [1, 18]: 37 µM
IC50 (SK-MEL-28 [2]; [19]): 73 µM
IC50 (U-251; [20]): 87 µM
IC50 (A549 [3]; [21]): 31 µM
IC50 (PC-3 [4]; [22]): 73 µM
IC50 [5, 23]: 83 µM
IC50 (MCF7; [24]): 45 µM

CC1=C(CC/C(C)=C/CC[C@@]2(C)CC[C@H]([C@H](C)C(=O)O)OO2)C(C)(C)CCC1
growth inhibition (GI) (SK-MEL-28 [6]): Active
growth inhibition (GI) (U-373MG ATCC [7]): Active
IC50 [1, 18]: 4 µM
IC50 (SK-MEL-28 [2]; [19]): 8 µM
IC50 (HaCaT): 23 µM
IC50 (U-251; [20]): 8 µM
growth inhibition (GI) (U-373MG ATCC [8]): Active
Activity (U-373MG ATCC [9]): Active
Activity (U-373MG ATCC [10]): inactive
growth inhibition (GI) (SK-MEL-28 [11]): Active
IC50 (A549 [3]; [21]): 3 µM
IC50 (PC-3 [4]; [22]): 8 µM
IC50 (HBL-100): 3 µM
Activity [12]: 30%
IC50 (B16-F10): 3 µM
Activity (Hs 683 [13]): 30%
Activity (Hs 683 [14]): inactive
growth inhibition (GI) (A549 [15]): Active
growth inhibition (GI) (A549 [16]): Active
IC50 (LoVo): 6 µM
IC50 (NHDF): 26 µM
IC50 [5, 23]: 7 µM
IC50 (MCF7; [24]): 7 µM

O=C1N[C@@H]2C(=C[C@H](O)[C@@H](O)[C@H]2O)c2cc3c(c(O)c21)OCO3 [NARCICLASINE]
Activity (PC-3 [17]): >85%

C/C(=C\CC[C@]1(C)CC[C@@H]([C@@H](C)C(=O)O)OO1)CCC12OC1(C)CCCC2(C)C (relative stereo)
IC50 [1, 18]: 3 µM
IC50 (SK-MEL-28 [2]; [19]): 22 µM
IC50 (A549 [3]; [21]): 3 µM
IC50 (PC-3 [4]; [22]): 2 µM
IC50 [5, 23]: 7 µM
IC50 (MCF7; [24]): 6 µM

CC1=C(CC[C@]2(C)O[C@H]2CC[C@]2(C)CC[C@@H]([C@@H](C)C(=O)O)OO2)C(C)(C)CCC1 (relative stereo)
IC50 [1, 18]: 3 µM
IC50 (SK-MEL-28 [2]; [19]): 15 µM
IC50 (A549 [3]; [21]): 3 µM
IC50 (PC-3 [4]; [22]): 1 µM
IC50 [5, 23]: 4 µM
IC50 (MCF7; [24]): 4 µM

Reference: ChEMBL document CHEMBL2417525, “In vitro pharmacological and toxicological effects of norterpene peroxides isolated from the Red Sea sponge Diacarnus erythraeanus on normal and cancer cells” (J Nat Prod, 2013)
